Data set [1] deals with pig gastric microsomal H,K-ATPase (Sus scrofa, UniProt P19156). Briefly: H,K-ATPase assay. The format is biochemical. The conditions noted are these: for Attenuation of H,K-ATPase activity: non-physiological concentrations greater than 10^-7 M (up to 1 μM); for Inhibitory activity against H,K-ATPase: physiological concentrations (10^-9–10^-8 M).
For data set [2], the system named is IL-8 secretion by human gastric adenocarcinoma (AGS) cells. The experiment in a line: IL-8 secretion by AGS cells. Particulars: 24 h, read-out: IC50, inhibition of baseline IL-8 secretion. The data set is classed as cell-based. The procedure, abridged:
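AGS cells in Ham's F-12 with 10% FBS and antibiotics (37°C, 5% CO2), passages 42–56. Seeded at 50,000 cells/100 μl/well and attached 18 hr, then exposed to test compound with or without IL-1β (1 ng/ml) for 24 hr. Medium IL-8 measured by ELISA. Solvent controls included, solvents <1% final. Triplicates, ≥3 experiments; IC50 from three-parameter logistic fit.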

Data set [3] deals with gastric damage. Particulars: up to 100 mg/kg/d p.o., rat; cited from earlier work.
Data set [4] deals with rat stomach and blood. The conditions noted are these: cited from earlier work.
The test system of data set [5] is rat. Particulars: cited from earlier work.
The subject of data set [6] is dogs. The conditions noted are these: cited from earlier work.
Data set [7] has as its system cats. Particulars: cited from earlier work.
The subject of data set [8] is guinea-pig ileum. The conditions noted are these: cited from earlier work.
In data set [9] the test system is bacteria or mammalian cells; rat bone marrow cells. Particulars: cited from earlier work.
The conditions of data set [10]: 14C-labeled ML 3000, rats; cited from earlier work.
The subject of data set [11] is rabbit gastric parietal cells. Briefly: Acid accumulation assay. The format is cell-based. The conditions noted are these: up to concentrations of 10^-4 M (data not shown).
Data set [12] deals with gastric H,K-ATPase. The conditions noted are these: cited from earlier work; for pIC50: read-out: IC50, gastric proton pump activity.

pIC50, pKi: −log10 of the molar value.

Sequence of pig gastric microsomal H,K-ATPase (P19156 2-1034 limits assumed): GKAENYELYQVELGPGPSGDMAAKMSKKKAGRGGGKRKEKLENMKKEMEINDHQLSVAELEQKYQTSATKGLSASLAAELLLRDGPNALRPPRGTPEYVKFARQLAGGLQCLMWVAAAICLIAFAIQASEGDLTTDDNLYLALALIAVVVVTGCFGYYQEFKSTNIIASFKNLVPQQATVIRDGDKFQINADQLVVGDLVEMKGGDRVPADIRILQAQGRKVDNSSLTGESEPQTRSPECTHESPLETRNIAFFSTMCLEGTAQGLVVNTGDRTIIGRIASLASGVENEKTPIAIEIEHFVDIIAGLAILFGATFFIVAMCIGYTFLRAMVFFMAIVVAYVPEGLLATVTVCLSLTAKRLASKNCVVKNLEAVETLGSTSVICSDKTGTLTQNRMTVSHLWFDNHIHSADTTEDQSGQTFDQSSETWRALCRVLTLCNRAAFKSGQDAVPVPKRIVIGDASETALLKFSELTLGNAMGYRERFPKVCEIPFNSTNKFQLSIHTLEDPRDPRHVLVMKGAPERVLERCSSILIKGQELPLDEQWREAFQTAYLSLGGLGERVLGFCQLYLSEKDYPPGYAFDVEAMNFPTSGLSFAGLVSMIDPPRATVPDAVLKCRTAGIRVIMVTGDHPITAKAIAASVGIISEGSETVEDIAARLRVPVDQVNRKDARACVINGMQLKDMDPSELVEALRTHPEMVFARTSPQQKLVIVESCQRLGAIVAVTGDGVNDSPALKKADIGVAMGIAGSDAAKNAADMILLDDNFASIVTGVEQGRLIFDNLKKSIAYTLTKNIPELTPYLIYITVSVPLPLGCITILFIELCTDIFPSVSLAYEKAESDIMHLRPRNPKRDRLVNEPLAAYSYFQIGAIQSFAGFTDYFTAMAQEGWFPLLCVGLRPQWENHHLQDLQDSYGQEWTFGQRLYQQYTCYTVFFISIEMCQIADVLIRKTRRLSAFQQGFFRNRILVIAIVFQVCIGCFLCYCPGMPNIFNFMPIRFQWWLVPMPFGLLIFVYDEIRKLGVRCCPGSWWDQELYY
Sequence of pig gastric microsomal H,K-ATPase (P18434 whole entry partner): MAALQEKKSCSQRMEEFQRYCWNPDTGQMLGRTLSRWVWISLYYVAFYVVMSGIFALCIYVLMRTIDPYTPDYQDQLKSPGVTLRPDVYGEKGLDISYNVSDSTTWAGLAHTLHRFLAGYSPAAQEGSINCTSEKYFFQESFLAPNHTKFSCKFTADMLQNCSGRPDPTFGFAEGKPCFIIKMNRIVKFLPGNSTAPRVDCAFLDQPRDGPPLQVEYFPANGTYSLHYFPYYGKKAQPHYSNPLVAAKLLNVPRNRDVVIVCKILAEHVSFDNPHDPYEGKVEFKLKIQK

As for `CCCCC/C=C\C/C=C\C/C=C\C/C=C\CCCC(=O)O` [Arachidonic acid], the pIC50 in data set [1] was 4.78.

In the case of `CCCCC/C=C\C[C@@H](O)/C=C/C=C/C=C\[C@@H](O)CCCC(=O)O` [LTB4, leukotriene B4], in [1], the “Attenuation of H,K-ATPase activity” value is given as “significant attenuation” and the “Inhibitory activity against H,K-ATPase” value is reported as “neither leukotriene showed any inhibitory activity”.

`CCCCC/C=C\C\C=C/C=C/C=C/[C@@H](SC[C@H](N)C(=O)NCC(=O)O)[C@@H](O)CCCC(=O)O` [LTD4, leukotriene D4]: in data set [1], the “Attenuation of H,K-ATPase activity” value is recorded as “significant attenuation” and the “Inhibitory activity against H,K-ATPase” value was “neither leukotriene showed any inhibitory activity”.

Turning to `CC1(C)Cc2c(-c3ccccc3)c(-c3ccc(Cl)cc3)c(CC(=O)O)n2C1` [ML 3000, [2,2-dimethyl-6-(4-chlorophenyl)-7-phenyl-2,3-dihydro-1H-pyrrolizine-5-yl]-acetic acid], the results for the pIC50 in [1] and in data set [2] were 4.79 and 6.34, respectively. Also, in data set [1] (ML 3000 titrated to pHs 2.0 to 7.4 for 30 min, 16.6 μM final concentration), the “Effect of ML 3000 acidification on H,K-ATPase inhibitory profile” value was “no significant effect”. Besides, the “Reversibility of H,K-ATPase inhibition” value in data set [1] (dilution from 100 μM to 3.3 μM) was “reversible”. Moreover, in data set [3], the Gastric damage result is reported as “no gastric damage”. The Gastric mucosal injury entry in data set [4] is reported as “no gastric mucosal injury”. In data set [4], the “Leukocyte adherence in mesenteric venules” value is given as “no effect”. Further, in data set [4] (rat stomach and blood), the “Gastric prostaglandin E2 synthesis” value is recorded as “reduces”. In addition, the “Inhibition of gastric or blood leukotriene B4 synthesis” value in data set [4] (rat) is given as “not detected”. In [5] (animal models), the “Gastric damage and peristaltic disturbance” value is reported as “neither gastric damage nor peristaltic disturbance”. Further, the “Rat locomotor activity or hexobarbital-induced sleep” value in data set [5] was “did not affect”. Further, the “Cardiovascular or respiratory effects” value in data set [5] (rat) and in data set [6] was “no cardiovascular or respiratory effects” each time. In addition, in data set [5] (rats), the Urine output result is recorded as “small transient reduction”. Moreover, in [7], the Neuromuscular function result was “without affect”. For the same compound, in data set [8], the Spasmogenic response entry is listed as “weak spasmogenic response”. Besides, the “Genotoxicity: gene mutation frequencies in bacteria or mammalian cells, unscheduled DNA synthesis, chromosomal aberrations in rat bone marrow cells” value in data set [9] is given as “no effects”. The Distribution and excretion result in data set [10] is “enterohepatic circulation and glucuronide conjugation”.

As to `CS(=O)(=O)Nc1ccc([N+](=O)[O-])cc1OC1CCCCC1` [NS 398], in [1] (concentrations up to 10^-4 M), the “Inhibitory effect on microsomal H,K-ATPase activity” value was “without inhibitory effects”. Besides, in [11], the “Effect on acid accumulation by isolated rabbit parietal cells” value is given as “no effect”.

Consider `CCCCC[C@H](O)/C=C/[C@H]1[C@H](O)CC(=O)[C@@H]1C/C=C\CCCC(=O)O` [PGE2, prostaglandin E2], for which the pIC50 in data set [1] is 4.82. Further, in data set [12] (pig, previous study), the “Inhibitory effect on pig gastric H,K-ATPase” value is given as “no inhibitory effect”.

With `CC(=O)Oc1ccccc1C(=O)O` [acetyl salicylic acid], the “Inhibitory effect on microsomal H,K-ATPase activity” value in [1] (concentrations up to 10^-3 M) is on record as “without inhibitory effects”. Further, the “Effect on acid accumulation by isolated rabbit parietal cells” value in [11] was “no effect”.

In the case of `COc1ccc2c(c1)c(CC(=O)O)c(C)n2C(=O)c1ccc(Cl)cc1` [indomethacin], in [1] (concentrations up to 10^-4 M), the “Inhibitory effect on microsomal H,K-ATPase activity” value is “without inhibitory effects”. In data set [12] (read-out: Ki, inhibition of gastric H,K-ATPase), the pKi is 3.17.

On to `Cc1c(OCC(F)(F)F)ccnc1C[S+]([O-])c1nc2ccccc2[nH]1` (centres unmarked) [lansoprazole], for which the pIC50 in [12] is 5.68.

With `COc1ccc2cc([C@H](C)C(=O)O)ccc2c1` [naproxen], the “Inhibitory effect on microsomal H,K-ATPase activity” value in data set [1] (concentrations up to 10^-4 M) is “without inhibitory effects”.

For the compound `COC(=O)c1cc2nc([S+]([O-])Cc3ncccc3C)[nH]c2cc1C` (centres unmarked) [picoprazole], the pIC50 in data set [12] was 5.70.

Regarding `COCCCOc1ccnc(C[S+]([O-])c2nc3ccccc3[nH]2)c1C` (centres unmarked) [rabeprazole], in data set [12], the pIC50 was 7.14.

Broadly, the pIC50 is −log10 of the IC50, conventionally taken in molar units. One may read the pKi as −log10 of the Ki, conventionally taken in molar units.

Values taken from publication PMC368434 (BMC Gastroenterology, 2004).
